Assay results from PubChem BioAssay.
Records with an inconclusive call do not appear.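 The calls were made as follows, unless noted: active = inhibition over a set limit, the all-compound mean plus 3 SD, in both replicate runs; inconclusive = over that limit in just one replicate run; inactive = at or under that limit in both runs.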

What was measured:
[1] = S. cerevisiae growth inhibition in permissive medium (OD615), pilot counter-assay for S. cerevisiae lifespan shortening project, permissive growth control (AID 705;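 active = growth inhibition above 25% in both replicates, a cutoff set 3 SD above the mean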); settings: OD615, 24 h, at 10 µM, stronger effect = higher value
In short: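 System: S. cerevisiae with engineered DeaD lifespan system / Measured by: absorbance (optical density) at 615 nm / Read-out: reduction in yeast growth (OD615) / Times: 4 h cell pre-growth, 24 h exposure at 30 °C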

[2] = S. cerevisiae growth inhibition in restrictive medium, OD615, pilot screen, restrictive growth control, yeast lifespan reduction project (AID 706;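 active = growth inhibition above a set limit, 3 SD over mean compound inhibition, in both replicates, cut at about 43% in these data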;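 also: modified DeaD lifespan yeast strain shifted to restrictive glucose medium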); settings: OD615, 48 h, at 10 µM, stronger effect = higher value
In short: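 System: Engineered S. cerevisiae DeaD strain | Buffer or medium: Glucose-based CSMM-D restrictive medium | Schedule: 4 h pre-incubation, 48 h exposure at 30 °C | Technique: Optical density at 615 nm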

[3] = doxorubicin toxicity protection in MRP-1 cells – H69AR cells, CellTiter-Glo, duplicate, MRP-1 activator project, pilot screen (AID 807;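 active = viability increase at or above a cutoff of the median across tested compounds plus 3 SD, cut at about 8.5% in these data, passing the limit was not always enough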;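 also: compound pretreatment 18-22 h then 72 h combined with doxorubicin; 0% = doxorubicin alone and 100% = vehicle without doxorubicin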); settings: H69AR viability with doxorubicin, CellTiter-Glo luminescence; at 10 µM; stronger effect = higher value
[4] = viability of HCT116 without oncogenic beta-catenin – human colon tumor cells, pilot screen (AID 823;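 active = cell viability at or below a set limit in both duplicate runs, the limit being the all-compound median minus 4 SD, cut at about 23% in these data, passing the limit was not always enough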;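 also: 0% = wells killed by 20 µM Hyamine and 100% = untreated DMSO cell wells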); settings: HCT116 beta-catenin knockout viability, CellTiter-Glo, 60 h; at 10 µM; stronger effect = lower value
[5] = viability of PTEN-null HCT116 cells – cell-based, HCT116 clonal line, CellTiter-Glo, pilot screen (AID 824;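 active = viability at or below 27.92% in each of two runs, the all-compound median minus 4 SD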;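 also: 0% = 20 µM Hyamine control and 100% = vehicle cell control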); settings: HCT116 PTEN-deleted viability, 60 h, at 10 µM, stronger effect = lower value
[6] = RAM pathway blockade in budding yeast – dse1pr::URA3 reporter, 5-FOA selection, pilot screen (AID 869);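 also: 0% = DMSO wells with no growth and 100% = 10 µM 1-NA-PP1 with full growth; RAM network block rescues cells from 5-FOA so hits raise OD615 growth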; settings: S. cerevisiae dse1pr::URA3 5-FOA growth, OD615, 2 d; at 10 µM; stronger effect = higher value; strain carries analog-sensitive mutant Cbk1 kinase
[7] = RAM signaling pathway blockade in yeast – S. cerevisiae, Pdr1DBD-CYC8 efflux-inhibited sensitized strain, primary screen (AID 1298;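 active = RAM network inhibition above 8.4% in each of two replicates, 3 SD over the compound average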;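 also: 0% = DMSO untreated cells without growth and 100% = 10 µM 1-NA-PP1 full growth; higher means more yeast growth rescued from 5-FOA killing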); settings: S. cerevisiae cbk1-as DSE1-URA3 strain, 5-FOA growth OD615, 2 d; at 50 µM; stronger effect = higher value

CCOc1ccc(C2N(c3ccc(OC)cc3)C(=O)C3CCCN32)cc1OC (stereo not drawn)
inactive: growth inhibition [1] -1.7% | growth inhibition [2] -0.11% | viability increase [3] -2.39% | viability [4] 98.7% | viability [5] 101% | inhibition [6] 1.57% | RAM network inhibition [7] 3%

O=C1CC(N2CCN(C(c3ccccc3)c3ccccc3)CC2)C(=O)N1 (stereo not drawn)
inactive: growth inhibition [1] -8.31% | growth inhibition [2] -9.7% | viability increase [3] -1.16% | viability [4] 102% | viability [5] 102% | inhibition [6] 1.03% | RAM network inhibition [7] 5.3%

CCOC(=O)Cn1c(C)cc(=O)c2cccc(C)c21
inactive: growth inhibition [1] -19.8% | growth inhibition [2] -12.9% | viability increase [3] 0.49% | viability [4] 92% | viability [5] 96.9% | inhibition [6] 0.035% | RAM network inhibition [7] 1.15%

Cc1ccc(-c2noc(CSc3nnnn3C3CCCCC3)n2)cc1
inactive: growth inhibition [1] -16.1% | growth inhibition [2] -13.6% | viability increase [3] -1.39% | viability [4] 89.8% | viability [5] 84% | inhibition [6] 0.525% | RAM network inhibition [7] 5.16%

O=C(C1=C(O)C(=O)N(c2ncccn2)C1c1cccs1)c1ccco1 (stereo not drawn)
inactive: growth inhibition [1] 0.75% | growth inhibition [2] 7.12% | viability increase [3] -4.29% | viability [4] 86.5% | viability [5] 85.3% | inhibition [6] 1.54% | RAM network inhibition [7] 1.69%

CC(=O)Nc1ccc(S(=O)(=O)c2ccc(N)cc2)cc1N
inactive: growth inhibition [1] -3.35% | growth inhibition [2] 2.46% | viability increase [3] -1.15% | viability [4] 104% | viability [5] 98.8% | inhibition [6] 2.1% | RAM network inhibition [7] 3.91%

CCOC(=O)c1c(C)n(C)c2ccc(OCC(O)CN3CCCCCC3)cc12 (stereo not drawn)
inactive: growth inhibition [1] -0.855% | growth inhibition [2] -3.17% | viability increase [3] -5.4% | viability [4] 61.5% | viability [5] 62.5% | inhibition [6] 0.77% | RAM network inhibition [7] 2.14%

Cn1c(Cn2c(=O)sc3ccccc32)nnc1SCC(=O)NCc1ccc2c(c1)OCO2
inactive: growth inhibition [1] -5.55% | growth inhibition [2] -2.44% | viability increase [3] 0.11% | viability [4] 103% | viability [5] 101% | inhibition [6] 1.07% | RAM network inhibition [7] 4.41%

CCc1ccc(C2N(c3ccc(OC)cc3)C(=O)C3CCCN32)cc1 (stereo not drawn)
inactive: growth inhibition [1] 2.83% | growth inhibition [2] -2.37% | viability increase [3] -1.6% | viability [4] 95.3% | viability [5] 101% | inhibition [6] 0.83% | RAM network inhibition [7] 0.23%

Cn1c(Cn2c(=O)sc3ccccc32)nnc1SCC(=O)N1CCOCC1
inactive: growth inhibition [1] -13.2% | growth inhibition [2] -28% | viability increase [3] -1.17% | viability [4] 103% | viability [5] 99.2% | inhibition [6] 2.92% | RAM network inhibition [7] 3.55%

CCNC(=O)c1c(N)sc2c1CCCCC2
inactive: growth inhibition [1] -5.81% | growth inhibition [2] 1.6% | viability increase [3] -2.57% | viability [4] 103% | viability [5] 100% | inhibition [6] 1.88% | RAM network inhibition [7] 4.23%

Cc1nnc(NC(=O)c2oc3cc(C)c(C)cc3c2C)s1
inactive: growth inhibition [1] -3.77% | growth inhibition [2] -4.99% | viability increase [3] -0.05% | viability [4] 105% | viability [5] 99.8% | inhibition [6] 1.64% | RAM network inhibition [7] 5.7%

O/N=C(/Cc1ccccn1)c1ccccc1
inactive: growth inhibition [1] -1.64% | growth inhibition [2] 7.06% | viability increase [3] -1.19% | viability [4] 101% | viability [5] 101% | inhibition [6] 1.97% | RAM network inhibition [7] 0.22%

COc1ccc(NC(=O)c2nc3nc(C)cc(C(F)F)n3n2)cc1OC
inactive: growth inhibition [1] -10.9% | growth inhibition [2] -6.71% | viability increase [3] 2.09% | viability [4] 108% | viability [5] 102% | inhibition [6] 0.885% | RAM network inhibition [7] 1.05%

CCc1nnc(NC(=O)C2CCCCC2)s1
inactive: growth inhibition [1] 5.8% | growth inhibition [2] 14.7% | viability increase [3] 1.12% | viability [4] 109% | viability [5] 106% | inhibition [6] 0.455% | RAM network inhibition [7] 1.04%

Cc1cc(F)ccc1S(=O)(=O)Nc1c(C)n(C)n(-c2ccccc2)c1=O
inactive: growth inhibition [1] 1.71% | growth inhibition [2] 0.315% | viability increase [3] -1.59% | viability [4] 114% | viability [5] 93.7% | inhibition [6] 0.205% | RAM network inhibition [7] 2.26%

Cc1csc(NC(=O)C2CCCN(S(=O)(=O)c3cccnc3)C2)n1 (stereo not drawn)
inactive: growth inhibition [1] -7.25% | growth inhibition [2] 1.94% | viability increase [3] -0.73% | viability [4] 104% | viability [5] 101% | inhibition [6] 1.59% | RAM network inhibition [7] 4.94%

CCOc1ccc2[nH]cc(S(=O)(=O)c3ccc(F)cc3)c(=O)c2c1
inactive: growth inhibition [1] -4.64% | growth inhibition [2] -19.8% | viability increase [3] -0.98% | viability [4] 78.7% | viability [5] 87.2% | inhibition [6] 0.455% | RAM network inhibition [7] 2.36%

CCN(CC)CCCNC(=O)c1cc(-c2ccc(O)cc2)on1
inactive: growth inhibition [1] -14.6% | growth inhibition [2] 9.75% | viability increase [3] -3.12% | viability [4] 99.1% | viability [5] 96.1% | inhibition [6] 1.24% | RAM network inhibition [7] 1.77%

Cc1cccc(NC(=O)CSc2nnc(-c3ccccc3)n2N)c1C
inactive: growth inhibition [1] -9.02% | growth inhibition [2] -15.1% | viability increase [3] -2.08% | viability [4] 94.4% | viability [5] 90.2% | inhibition [6] 1.85% | RAM network inhibition [7] 0.16%

CC(C)(C)SCCNS(=O)(=O)c1ccccc1
inactive: growth inhibition [1] -8.9% | growth inhibition [2] 6.57% | viability increase [3] -0.28% | viability [4] 99.8% | viability [5] 93.4% | inhibition [6] 2.52% | RAM network inhibition [7] 3.01%

CCN(CC)c1cc(C)c2cc(NC(=O)CNC(C)=O)ccc2n1
inactive: growth inhibition [1] -10.4% | growth inhibition [2] -8.29% | viability increase [3] -2.37% | viability [4] 90% | viability [5] 91.1% | inhibition [6] 1.11% | RAM network inhibition [7] 2.59%

Cc1ccc(C)c(C(=O)CSc2n[nH]c(C)n2)c1
inactive: growth inhibition [1] 0.045% | growth inhibition [2] 11.3% | viability increase [3] -0.91% | viability [4] 102% | viability [5] 102% | inhibition [6] 1.77% | RAM network inhibition [7] 1.5%

Oc1c(C(c2ccccc2)N2CCCCC2)sc2ncnn12 (stereo not drawn)
inactive: growth inhibition [1] -0.17% | growth inhibition [2] -3.96% | viability increase [3] -0.8% | viability [4] 95.7% | viability [5] 91.8% | inhibition [6] 1.76% | RAM network inhibition [7] 0.66%
